Measurements taken from ChEMBL document CHEMBL4118270, “Synthesis, in vitro and in silico studies of novel potent urease inhibitors: N-[4-({5-[(3-Un/substituted-anilino-3-oxopropyl)sulfanyl]-1,3,4-oxadiazol-2-yl}methyl)-1,3-thiazol-2-yl]benzamides” (Bioorg Med Chem, 2018).

Experiments:
[1] = target: Urease (Helicobacter pylori) (UniProt Q0PXQ5); assay: Inhibition of Campylobacter pylori urease preincubated for 5 mins followed by urea addition measured after 10 mins by Berthelot assay relative to control; design: concentration or dose not given beside the values
Sequence of Urease (Helicobacter pylori) (Q0PXQ5 as listed by the source): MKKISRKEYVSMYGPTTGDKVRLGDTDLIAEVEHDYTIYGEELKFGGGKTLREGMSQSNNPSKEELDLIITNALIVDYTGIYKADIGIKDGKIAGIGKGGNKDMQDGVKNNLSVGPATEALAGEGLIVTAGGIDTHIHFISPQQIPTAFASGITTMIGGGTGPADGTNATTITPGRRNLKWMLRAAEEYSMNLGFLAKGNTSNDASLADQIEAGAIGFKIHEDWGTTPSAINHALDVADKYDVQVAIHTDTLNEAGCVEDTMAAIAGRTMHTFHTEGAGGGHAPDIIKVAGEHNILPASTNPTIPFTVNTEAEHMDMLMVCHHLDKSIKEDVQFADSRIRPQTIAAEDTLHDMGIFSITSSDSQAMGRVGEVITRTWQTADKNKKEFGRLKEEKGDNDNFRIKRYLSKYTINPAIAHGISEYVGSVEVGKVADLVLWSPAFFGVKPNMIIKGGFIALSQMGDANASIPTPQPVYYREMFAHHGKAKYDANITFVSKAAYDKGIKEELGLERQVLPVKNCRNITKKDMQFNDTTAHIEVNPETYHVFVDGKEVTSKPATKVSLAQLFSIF
In short: (§1)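 Modified Berthelot assay in pH 7.0 phosphate buffer. Sample and enzyme (0.135 units) are pre-incubated 5 min at 37 °C. Urea (20 mM stock) is added and incubated 10 min at 37 °C. […] IC50 is fitted from dilution series. Mean ± SEM, n = 3.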

[2] = target: Urease (Helicobacter pylori, UniProt Q0PXQ5); assay: Inhibition of Campylobacter pylori urease preincubated for 5 mins followed by urea addition measured after 10 mins by Berthelot assay; in short: as §1
Sequence of Urease (Q0PXQ5 whole entry): as the sequence (Q0PXQ5 as listed by the source) above

Which inhibition [1] does the source give for `Cc1ccc(NC(=O)CCSc2nnc(Cc3csc(NC(=O)c4ccccc4)n3)o2)cc1C` here?
Its inhibition is 76.5%.

What about the IC50 [2] of the same molecule?
Its IC50 is 34.2 µM.

For `Cc1ccccc1NC(=O)CCSc1nnc(Cc2csc(NC(=O)c3ccccc3)n2)o1`, which inhibition [1] is on record?
Its inhibition is 98.2%.

And the IC50 [2]?
The IC50 was 7.47 µM.

`Cc1cccc(NC(=O)CCSc2nnc(Cc3csc(NC(=O)c4ccccc4)n3)o2)c1C` was tested. Which inhibition [1] did it give?
The inhibition was 69.8%.

And the IC50 [2]?
The IC50 was 48.2 µM.

Which results are given for `Cc1cc(C)cc(NC(=O)CCSc2nnc(Cc3csc(NC(=O)c4ccccc4)n3)o2)c1`?
inhibition [1]: 64.8%; IC50 [2]: 52.1 µM

For `CCc1ccc(NC(=O)CCSc2nnc(Cc3csc(NC(=O)c4ccccc4)n3)o2)cc1`, which inhibition [1] is on record?
The inhibition was 74.2%.

What about the IC50 [2] of the same molecule?
The IC50 was 43.2 µM.

What does the source list for `Cc1cccc(C)c1NC(=O)CCSc1nnc(Cc2csc(NC(=O)c3ccccc3)n2)o1`?
inhibition [1]: 98.5%; IC50 [2]: 2.79 µM

`Cc1ccc(C)c(NC(=O)CCSc2nnc(Cc3csc(NC(=O)c4ccccc4)n3)o2)c1` was tested. Which inhibition [1] did it give?
The inhibition was 77.9%.

And the IC50 [2]?
The IC50 was 15.2 µM.

Which results are given for `Cc1cccc(NC(=O)CCSc2nnc(Cc3csc(NC(=O)c4ccccc4)n3)o2)c1`?
inhibition [1]: 84.8%; IC50 [2]: 12.2 µM

For `CCOc1ccc(NC(=O)CCSc2nnc(Cc3csc(NC(=O)c4ccccc4)n3)o2)cc1`, which inhibition [1] is on record?
The inhibition was 88.8%.

What about the IC50 [2] of the same molecule?
The IC50 was 23.2 µM.

Which IC50 [2] does the source give for `NC(N)=S` [THIOUREA] here?
Its IC50 is 21.1 µM.

Which results are given for `O=C(CCSc1nnc(Cc2csc(NC(=O)c3ccccc3)n2)o1)Nc1ccccc1`?
inhibition [1]: 98.5%; IC50 [2]: 2.95 µM

What does the source list for `Cc1ccc(NC(=O)CCSc2nnc(Cc3csc(NC(=O)c4ccccc4)n3)o2)cc1`?
inhibition [1]: 76.4%; IC50 [2]: 29.2 µM

Which results are given for `CCc1ccccc1NC(=O)CCSc1nnc(Cc2csc(NC(=O)c3ccccc3)n2)o1`?
inhibition [1]: 98.7%; IC50 [2]: 2.58 µM
